According to article PMC9435035 (ACS Omega, 2022):

Experiments:
α-glucosidase = α-glucosidase (Saccharomyces cerevisiae, UniProt P53341); test: α-glucosidase inhibitory activity; format: biochemical; details: read-out: glucosidase inhibition IC50 ± SEM; mean ± SEM
Balb/C mice = test: acute toxicity study in mice; format: in vivo; details: for mortality: maximum oral dose of 2000 mg/kg (b.w.); for toxic effects (diarrhea, convulsions, lethargy, sleeping, salivation, tremor): oral up to 2000 mg/kg, observed daily for 2 weeks
Summary of the method: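 Two-phase modified Lorke protocol in Balb/C mice (20–25 g), four per group. Phase 1: control given Tween-80 (2%); other groups received oral test compound at 100, 500 or 1000 mg/kg. Phase 2: oral doses of 1250, 1500 and 2000 mg/kg. Animals observed for the first 24 h, then daily for 2 weeks for diarrhea, convulsions, lethargy, sleeping, salivation and tremors, with mortality monitored.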

[1] = test system: overnight fasted normal rats; test: oral glucose tolerance test; format: in vivo, Wistar albino rats; details: OGTT, glucose 3 g/kg oral
[2] = test system: streptozotocin-induced diabetic Wistar rats; test: antidiabetic activity: blood glucose in STZ-induced diabetes; format: in vivo, Wistar albino rats
Summary of the method: (§1)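 Male Wistar albino rats (170–200 g, 8–10 weeks), fasted overnight, given STZ 50 mg/kg i.p. in 0.1 M citrate buffer, then 10% glucose for 3 days. Tail-vein glucose by glucometer at 72 h; >250 mg/dL counted as diabetic. Body weight and blood glucose on days 1, 7, 14, 21 and 28. Means ± SEM, one-way ANOVA with Dunnett's test.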

[3] = body weight of STZ-induced diabetic rats; format: in vivo, Wistar albino rats; details: for body weight, day 1: day 1, in g (unit assumed); for body weight, day 7: day 7, in g (unit assumed); for body weight, day 14: day 14, in g (unit assumed); for body weight, day 21: day 21, in g (unit assumed); for body weight, day 28: day 28, in g (unit assumed)
Summary of the method: as §1

[4] = test system: streptozotocin-induced diabetic Wistar rats; test: lipid profile in streptozotocin-induced diabetes; format: in vivo, Wistar albino rats; details: STZ-diabetic rats
Summary of the method: (§2)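 STZ-diabetic Wistar rats (n = 8 per group) received test compound at 10 or 20 mg/kg p.o., or glibenclamide 500 μg/kg p.o., once daily for 28 days; controls received vehicle. On day 28, rats were anesthetised with pentobarbital sodium (35 mg/kg) and blood was drawn by cardiac puncture. Serum ALP, SGPT, SGOT, LDL, HDL, TG, total cholesterol, creatinine and insulin were measured. Means ± SEM, one-way ANOVA with Dunnett's test.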

[5] = test system: streptozotocin-induced diabetic Wistar rats; test: serum profile; format: in vivo, Wistar albino rats; details: STZ-diabetic rats; for (ALP) IU / (SGOT) IU / (SGPT) IU: serum
Summary of the method: as §2

[6] = 20 mg/kg p.o. once daily, day 28, 20 mg/kg

Chain of α-glucosidase (P53341 whole entry): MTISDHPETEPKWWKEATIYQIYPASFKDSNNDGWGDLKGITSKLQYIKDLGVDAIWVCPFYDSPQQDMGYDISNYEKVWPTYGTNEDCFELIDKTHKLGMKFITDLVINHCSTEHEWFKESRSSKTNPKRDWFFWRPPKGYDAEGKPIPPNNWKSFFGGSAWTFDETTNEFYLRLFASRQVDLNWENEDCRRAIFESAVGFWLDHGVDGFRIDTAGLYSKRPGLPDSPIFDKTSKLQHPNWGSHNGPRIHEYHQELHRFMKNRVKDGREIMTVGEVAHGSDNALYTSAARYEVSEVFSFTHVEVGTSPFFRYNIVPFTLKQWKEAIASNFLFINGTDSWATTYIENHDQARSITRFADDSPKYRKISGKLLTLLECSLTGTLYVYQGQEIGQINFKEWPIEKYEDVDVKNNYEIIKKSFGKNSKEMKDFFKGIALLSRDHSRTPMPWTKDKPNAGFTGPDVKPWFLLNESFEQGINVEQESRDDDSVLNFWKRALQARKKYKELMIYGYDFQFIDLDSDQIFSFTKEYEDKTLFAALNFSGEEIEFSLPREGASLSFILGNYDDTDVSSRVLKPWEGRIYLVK

1-Phenyl-3-(4-(4-(p-tolyl)-2,3-dihydrobenzo[b][1,5]thiazepin-2-yl)phenyl)prop-2-en-1-one [6B]
IC50 (α-glucosidase): 3.63 ± 0.36 µM
mortality (Balb/C mice): no mortality
toxic effects (diarrhea, convulsions, lethargy, sleeping, salivation, tremor) (Balb/C mice): no toxic effects
blood glucose level, 0 min ([1]; dose 10 mg/kg): 103.41 ± 4.05 mg/dL
blood glucose level, 30 min ([1]; dose 10 mg/kg): 125.39 ± 4.10 mg/dL
blood glucose level, 60 min ([1]; dose 10 mg/kg): 120.41 ± 4.81 mg/dL
blood glucose level, 90 min ([1]; dose 10 mg/kg): 112.61 ± 4.81 mg/dL
blood glucose level, 120 min ([1]; dose 10 mg/kg): 114.91 ± 4.59 mg/dL
blood glucose level, 0 min ([1]; dose 20 mg/kg): 100.93 ± 4.11 mg/dL
blood glucose level, 30 min ([1]; dose 20 mg/kg): 119.91 ± 4.62 mg/dL
blood glucose level, 60 min ([1]; dose 20 mg/kg): 121.66 ± 4.31 mg/dL
blood glucose level, 90 min ([1]; dose 20 mg/kg): 111.22 ± 4.21 mg/dL
blood glucose level, 120 min ([1]; dose 20 mg/kg): 109.78 ± 5.01 mg/dL
blood glucose level, day 1 ([2]; 10 mg/kg p.o. once daily): 381.40 ± 4.30 mg/dL
blood glucose level, day 7 ([2]; 10 mg/kg p.o. once daily, day 7, 10 mg/kg): 280.90 ± 4.66 mg/dL
blood glucose level, day 14 ([2]; 10 mg/kg p.o. once daily, day 14, 10 mg/kg): 205.31 ± 4.01 mg/dL
blood glucose level, day 21 ([2]; 10 mg/kg p.o. once daily, day 21, 10 mg/kg): 150.45 ± 4.92 mg/dL
blood glucose level, day 28 ([2]; 10 mg/kg p.o. once daily, day 28): 135.67 ± 3.89 mg/dL
blood glucose level, day 1 ([2]; 20 mg/kg p.o. once daily): 380.30 ± 4.78 mg/dL
blood glucose level, day 7 ([2]; 20 mg/kg p.o. once daily, day 7, 20 mg/kg): 228.44 ± 5.06 mg/dL
blood glucose level, day 14 ([2]; 20 mg/kg p.o. once daily, day 14, 20 mg/kg): 166.09 ± 4.46 mg/dL
blood glucose level, day 21 ([2]; 20 mg/kg p.o. once daily, day 21, 20 mg/kg): 129.71 ± 4.09 mg/dL
blood glucose level, day 28 [2, 6]: 111.81 ± 4.08 mg/dL
body weight, day 1 ([3]; 10 mg/kg): 190.0 ± 3.98
body weight, day 7 ([3]; 10 mg/kg): 182.5 ± 4.19
body weight, day 14 ([3]; 10 mg/kg): 187.1 ± 4.88
body weight, day 21 ([3]; 10 mg/kg): 183.4 ± 4.60
body weight, day 28 ([3]; 10 mg/kg): 180.9 ± 4.23
body weight, day 1 ([3]; 20 mg/kg): 194.1 ± 4.41
body weight, day 7 ([3]; 20 mg/kg): 189.3 ± 4.61
body weight, day 14 ([3]; 20 mg/kg): 190.3 ± 4.71
body weight, day 21 ([3]; 20 mg/kg): 186.7 ± 3.96
body weight, day 28 ([3]; 20 mg/kg): 184.3 ± 4.33
LDL ([4]; 10 mg/kg for 28 days): 130.21 ± 3.99 mg/dL
TG ([4]; 10 mg/kg for 28 days): 145.21 ± 4.98 mg/dL
total CH ([4]; 10 mg/kg for 28 days): 151.07 ± 4.92 mg/dL
HDL ([4]; 10 mg/kg for 28 days, 10 mg/kg): 44.89 ± 3.01 mg/dL
LDL ([4]; 20 mg/kg for 28 days): 113.41 ± 4.71 mg/dL
TG ([4]; 20 mg/kg for 28 days): 116.82 ± 4.41 mg/dL
total CH ([4]; 20 mg/kg for 28 days): 137.11 ± 3.71 mg/dL
HDL ([4]; 20 mg/kg for 28 days, 20 mg/kg): 52.07 ± 2.69 mg/dL
insulin level ([5]; 10 mg/kg for 28 days): 0.658 ± 0.31 ng/mL
serum creatinine ([5]; 10 mg/kg for 28 days): 0.82 ± 0.22 mg/dL
(ALP) IU ([5]; 10 mg/kg for 28 days): 214.19 ± 4.11 IU
(SGOT) IU ([5]; 10 mg/kg for 28 days): 25.81 ± 2.16 IU
(SGPT) IU ([5]; 10 mg/kg for 28 days): 25.90 ± 2.11 IU
insulin level ([5]; 20 mg/kg for 28 days): 0.667 ± 0.40 ng/mL
serum creatinine ([5]; 20 mg/kg for 28 days): 0.75 ± 0.30 mg/dL
(ALP) IU ([5]; 20 mg/kg for 28 days): 204.71 ± 4.13 IU
(SGOT) IU ([5]; 20 mg/kg for 28 days): 22.31 ± 2.17 IU
(SGPT) IU ([5]; 20 mg/kg for 28 days): 23.01 ± 2.11 IU

2-(4-(Benzyloxy)-3-methoxyphenyl)-4-(p-tolyl)-2,3-dihydrobenzo[b][1,5]thiazepine [12B]
IC50 (α-glucosidase): 3.79 ± 0.22 µM
mortality (Balb/C mice): no mortality
toxic effects (diarrhea, convulsions, lethargy, sleeping, salivation, tremor) (Balb/C mice): no toxic effects
blood glucose level, 0 min ([1]; dose 10 mg/kg): 101.67 ± 4.55 mg/dL
blood glucose level, 30 min ([1]; dose 10 mg/kg): 121.63 ± 4.56 mg/dL
blood glucose level, 60 min ([1]; dose 10 mg/kg): 122.02 ± 4.66 mg/dL
blood glucose level, 90 min ([1]; dose 10 mg/kg): 115.31 ± 4.61 mg/dL
blood glucose level, 120 min ([1]; dose 10 mg/kg): 114.19 ± 4.61 mg/dL
blood glucose level, 0 min ([1]; dose 20 mg/kg): 105.59 ± 4.61 mg/dL
blood glucose level, 30 min ([1]; dose 20 mg/kg): 117.38 ± 4.01 mg/dL
blood glucose level, 60 min ([1]; dose 20 mg/kg): 117.61 ± 4.60 mg/dL
blood glucose level, 90 min ([1]; dose 20 mg/kg): 110.71 ± 4.91 mg/dL
blood glucose level, 120 min ([1]; dose 20 mg/kg): 111.21 ± 4.31 mg/dL
blood glucose level, day 1 ([2]; 10 mg/kg p.o. once daily): 371.67 ± 4.66 mg/dL
blood glucose level, day 7 ([2]; 10 mg/kg p.o. once daily, day 7): 301.41 ± 4.56 mg/dL
blood glucose level, day 14 ([2]; 10 mg/kg p.o. once daily, day 14): 209.60 ± 4.22 mg/dL
blood glucose level, day 21 ([2]; 10 mg/kg p.o. once daily, day 21): 152.56 ± 4.71 mg/dL
blood glucose level, day 28 ([2]; 10 mg/kg p.o. once daily, day 28, 10 mg/kg): 138.92 ± 4.67 mg/dL
blood glucose level, day 1 ([2]; 20 mg/kg p.o. once daily): 369.56 ± 4.56 mg/dL
blood glucose level, day 7 ([2]; 20 mg/kg p.o. once daily, day 7): 237.11 ± 4.39 mg/dL
blood glucose level, day 14 ([2]; 20 mg/kg p.o. once daily, day 14): 167.49 ± 5.02 mg/dL
blood glucose level, day 21 ([2]; 20 mg/kg p.o. once daily, day 21): 131.69 ± 4.77 mg/dL
blood glucose level, day 28 [2, 6]: 114.74 ± 5.09 mg/dL
body weight, day 1 ([3]; 10 mg/kg): 187.5 ± 4.39
body weight, day 7 ([3]; 10 mg/kg): 185.1 ± 4.71
body weight, day 14 ([3]; 10 mg/kg): 184.5 ± 4.06
body weight, day 21 ([3]; 10 mg/kg): 187.0 ± 4.39
body weight, day 28 ([3]; 10 mg/kg): 173.9 ± 4.28
body weight, day 1 ([3]; 20 mg/kg): 189.7 ± 4.08
body weight, day 7 ([3]; 20 mg/kg): 184.7 ± 4.66
body weight, day 14 ([3]; 20 mg/kg): 187.1 ± 4.11
body weight, day 21 ([3]; 20 mg/kg): 189.3 ± 4.60
body weight, day 28 ([3]; 20 mg/kg): 175.3 ± 5.01
HDL ([4]; 10 mg/kg for 28 days): 45.91 ± 2.70 mg/dL
TG ([4]; 10 mg/kg for 28 days): 149.81 ± 4.60 mg/dL
LDL ([4]; 10 mg/kg for 28 days, 10 mg/kg): 134.89 ± 4.33 mg/dL
total CH ([4]; 10 mg/kg for 28 days, 10 mg/kg): 152.11 ± 4.11 mg/dL
HDL ([4]; 20 mg/kg for 28 days): 53.24 ± 2.08 mg/dL
TG ([4]; 20 mg/kg for 28 days): 117.97 ± 4.01 mg/dL
LDL ([4]; 20 mg/kg for 28 days, 20 mg/kg): 113.71 ± 4.16 mg/dL
total CH ([4]; 20 mg/kg for 28 days, 20 mg/kg): 136.03 ± 4.39 mg/dL
insulin level ([5]; 10 mg/kg for 28 days): 0.651 ± 0.34 ng/mL
serum creatinine ([5]; 10 mg/kg for 28 days): 0.90 ± 0.30 mg/dL
(ALP) IU ([5]; 10 mg/kg for 28 days): 215.19 ± 4.10 IU
(SGOT) IU ([5]; 10 mg/kg for 28 days): 26.01 ± 2.01 IU
(SGPT) IU ([5]; 10 mg/kg for 28 days): 26.53 ± 2.38 IU
insulin level ([5]; 20 mg/kg for 28 days): 0.660 ± 0.30 ng/mL
serum creatinine ([5]; 20 mg/kg for 28 days): 0.80 ± 0.38 mg/dL
(ALP) IU ([5]; 20 mg/kg for 28 days): 205.93 ± 4.67 IU
(SGOT) IU ([5]; 20 mg/kg for 28 days): 22.91 ± 2.87 IU
(SGPT) IU ([5]; 20 mg/kg for 28 days): 23.35 ± 2.54 IU
